ABCG2 block: ABCG2 efflux pump inhibitors, primary screen, multiplex with ABCB1, IgMXP3 cells, flow cytometry; JC-1 efflux; Broad substrate specificity ATP-binding cassette transporter ABCG2 (Homo sapiens), Q9UNQ0; 0.1% of 190,000 active; inhibition, % at 6.6 µM;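 active = inhibition above 80%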;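 also: 0% = DMSO and 100% = nicardipine control wells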
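Times: 10 min at 25 °C | Test system: Two drug-resistant human cell lines, ABCG2 and ABCB1 | Quantity: 3 million cells/mL final, two lines in 1:1 ratio | Signal: Flow cytometry, 530 nm JC-1 signal | Dosing: Compound at 6.6 µM | Controls: Nicardipine and DMSO wells | Reagent: JC-1 as fluorescent efflux pump substrate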
FLuc stim CS: FLuc activators, initial screening, artefact control for FLuc-dependent activation tests, biochemical, ATPlite luminescence; Luciferin 4-monooxygenase (Photinus pyralis), P08659; ATPlite luciferase biochemical, 10 min; 0 = ATP-free wells, 1 = DMSO control; activation factor at 10 µM; 200,000 tested, under 10 active;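 active = luciferase activation factor, scaled between plate controls, of at least 2 with compound at 10 µM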
Target sequence (P08659 whole entry, looked up): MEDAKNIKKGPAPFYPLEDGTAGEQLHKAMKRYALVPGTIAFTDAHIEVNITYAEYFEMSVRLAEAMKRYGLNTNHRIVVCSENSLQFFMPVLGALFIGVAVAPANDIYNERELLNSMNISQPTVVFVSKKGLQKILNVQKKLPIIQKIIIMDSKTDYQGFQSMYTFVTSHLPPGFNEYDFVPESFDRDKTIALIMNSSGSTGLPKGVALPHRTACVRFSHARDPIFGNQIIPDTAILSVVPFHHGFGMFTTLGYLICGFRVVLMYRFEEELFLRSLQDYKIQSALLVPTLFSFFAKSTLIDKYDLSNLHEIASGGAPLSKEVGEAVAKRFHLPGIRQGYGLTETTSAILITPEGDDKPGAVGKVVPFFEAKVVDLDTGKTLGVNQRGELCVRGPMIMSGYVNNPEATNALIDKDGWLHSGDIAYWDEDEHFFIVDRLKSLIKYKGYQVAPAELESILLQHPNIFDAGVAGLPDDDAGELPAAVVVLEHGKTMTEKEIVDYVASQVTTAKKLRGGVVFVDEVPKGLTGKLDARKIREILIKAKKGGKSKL
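Material: luciferase plus luciferin reagent, cell-free. Medium: PBS buffer for ATP. Also added: ATP substrate, dispensed from a 10.24 µM working solution in PBS. Doses: test compounds dosed from 2 mM stocks in 100% DMSO. Incubation: 10 min post-reagent at room temperature. Technique: light output (luminescence). Read-out basis: luminescence gain marking luciferase activators.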
Measles CPE: compounds protecting cells from measles virus cytopathic effect, primary screen, measles RdRp inhibitor project, single point, MLSMR library, absorbance. Measles virus-infected cells, CPE protection. protection (pct of control), % at 4 µM. 1.5% of 140,000 active; in the data active = protection mostly above about 24%, no sharp cut-off; inactive = mostly below about 26%
FLuc inhib CS: firefly luciferase enzyme inhibitors, primary screen, artefact control for luciferase-based inhibitor screens, biochemical, luminescence, ATPLite. Luciferin 4-monooxygenase (Photinus pyralis), P08659. 10 min. inhibition, % at 10 µM. 1.5% of 200,000 active. AID 1006, 2008;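 active = inhibition above about 50% when tested at 10 µM, limit read from the data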
ABCB1 inh: ABCB1 efflux pump inhibitors, primary screen, cell-based, multiplex, flow cytometry, ABCG2 counter-screen | ATP-dependent translocase ABCB1 (Homo sapiens), P08183 | CCRF-Adr cells, JC-1 efflux | inhibition, % at 6.6 µM | 0.067% of 190,000 active; in the data active = inhibition above about 40%;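 also: 0% = vehicle and 100% = reference inhibitor; higher value means more JC-1 retained so stronger ABCB1 efflux block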
DTT redox prof: compounds producing H2O2 with reducing agent – biochemical, NIH compound library profiling, artefact control for MLSCN library redox annotation, primary screen; DTT-dependent redox cycling H2O2, phenol red/HRP absorbance; 100% = 100 µM peroxide control, 0% = buffer; 0.03% of 200,000 active; activation, % at 10 µM; AID 878, 2007;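 active = activation of at least 50% relative to the plate's high and low controls in the primary single-dose screen; inactive = activation below 50%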;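 also: compound incubated with DTT at 0.8 mM final as the reducing agent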
Numbers without * were called inactive. This is a sample that favours compounds with a hit; in the whole collection about 2.7% have one here.

O=C(COC(=O)c1ccc(Cl)c(S(=O)(=O)NCc2ccccc2)c1)NCC1CCCO1 (configuration not stated) was read as ABCG2 block 1.9, FLuc stim CS 1.1, FLuc inhib CS -5.0, ABCB1 inh 0.1 and DTT redox prof 0.6.
CCC(=O)OCC(=O)c1cc(C)n(-c2ccc(Br)cc2)c1C was read as ABCG2 block 6.4, FLuc stim CS 0.4, FLuc inhib CS 59.2*, ABCB1 inh 0.9 and DTT redox prof -1.1.
COc1ccccc1NC(=S)N/N=C/c1ccc(O)cc1 was read as ABCG2 block -1.0, FLuc stim CS 1, Measles CPE 10.1, FLuc inhib CS 4.9, ABCB1 inh 0.4 and DTT redox prof -0.1.
Screening CN(Cc1nc(-c2cccs2)no1)CC(O)c1ccccc1 (configuration not stated) returned ABCG2 block 1.2, FLuc stim CS 1, FLuc inhib CS 2.4, ABCB1 inh 1.1 and DTT redox prof -1.2.
Screening CC(=O)c1cccc(N/C=C\C(=O)c2ccc(C)cc2)c1 returned ABCG2 block 19.7, FLuc stim CS 0.1, Measles CPE 9.7, FLuc inhib CS 91.2*, ABCB1 inh 5.3 and DTT redox prof 0.0.
COc1cc(/C=N/NC(=S)N/N=C/c2cc(OC)c(OC)c(OC)c2)cc(OC)c1OC was read as ABCG2 block 19.5, FLuc stim CS 0.3, Measles CPE 2.5, FLuc inhib CS 68.3*, ABCB1 inh -0.6 and DTT redox prof -0.7.
Screening O=C(CSc1nnc2ccccn12)Nc1nsc(-c2ccccc2)n1 returned ABCG2 block -0.3, FLuc stim CS 0.7, Measles CPE 27.0*, FLuc inhib CS 33.6, ABCB1 inh 0.1 and DTT redox prof -0.1.
CCOC(=O)c1c(NC(=O)C(=O)N/N=C/c2ccccc2OC)sc2c1CCCCC2 was read as ABCG2 block -3.1, FLuc stim CS 0.4, Measles CPE 2.8, FLuc inhib CS 58.8*, ABCB1 inh -0.7 and DTT redox prof 0.2.
`O=C(Cn1cnc2c(nnn2Cc2ccccc2)c1=O)N1CCCc2ccccc21` gave ABCG2 block 1.0, FLuc stim CS 1.1, Measles CPE 11.2, FLuc inhib CS -5.4, ABCB1 inh 0.8 and DTT redox prof -1.1.
CCN(CC)S(=O)(=O)c1ccc(-c2ccc(S(=O)(=O)N(CC)CC)cc2)cc1 was read as ABCG2 block 2.6, FLuc stim CS 1, Measles CPE 4.7, FLuc inhib CS -4.5, ABCB1 inh 0.3 and DTT redox prof 0.0.
`O=C(Nc1ccc2c(c1)OCCO2)NC1CCCCC1` gave ABCG2 block 4.5, FLuc stim CS 0.3, Measles CPE 3.5, FLuc inhib CS 70.9*, ABCB1 inh 0.6 and DTT redox prof 2.6.
For CC(=O)Nc1cc(Cl)c(N=Cc2ccc(O)cc2O)cc1Cl the results were ABCG2 block 1.1, FLuc stim CS 1.1, FLuc inhib CS -6.5, ABCB1 inh 0.3 and DTT redox prof 0.1.
Screening COc1ccccc1-n1c(SCC(=O)Nc2cccc(C)c2)nc2c(c1=O)SCC2 returned ABCG2 block 0.0, FLuc stim CS 1.1, Measles CPE 47.4*, FLuc inhib CS -6.3, ABCB1 inh 0.4 and DTT redox prof -1.8.
`O=C(/C=C/NNC(=O)c1ccc(Cl)cc1)c1ccccc1` gave ABCG2 block 1.8, FLuc stim CS 1, FLuc inhib CS -2.2, ABCB1 inh 0.4 and DTT redox prof -1.6.
For O=C(NNC(=O)c1ccc(NC(=O)c2ccccc2)cc1)c1ccccc1 the results were ABCG2 block -6.5, FLuc stim CS 1, FLuc inhib CS -2.8, ABCB1 inh -0.9 and DTT redox prof 0.3.
`C/C(=C\c1ccccc1)C(=O)NCCCn1ccnc1` gave ABCG2 block -1.2, FLuc stim CS 1.1, FLuc inhib CS -5.2, ABCB1 inh -0.3 and DTT redox prof 0.3.
`O=C(/C=C/c1ccccc1)c1ccccn1` gave ABCG2 block 1.7, FLuc stim CS 0.3, Measles CPE 8.1, FLuc inhib CS 70.6*, ABCB1 inh 0.4 and DTT redox prof 2.3.
For CCc1nc2c(oc3ccccc32)c(=O)[nH]1 the results were ABCG2 block 1.9, FLuc stim CS 1, Measles CPE 1.6, FLuc inhib CS 2.2, ABCB1 inh 0.0 and DTT redox prof 2.0.
`Cc1ccccc1/C=N/Nc1nc2ccccc2[nH]1` gave ABCG2 block 15.9, FLuc stim CS 0.8, FLuc inhib CS 15.1, ABCB1 inh 1.1 and DTT redox prof -0.6.
`CS(=O)(=O)N(Cc1ccc(C(=O)NCc2ccco2)cc1)c1ccccc1` gave ABCG2 block 1.5, FLuc stim CS 1, Measles CPE 34.3*, FLuc inhib CS -3.9, ABCB1 inh -0.1 and DTT redox prof 1.4.
CN(C)c1ccc(N=Nc2ccccc2C(=O)OCC(=O)N(C)c2ccccc2)cc1 was read as ABCG2 block 23.4, FLuc stim CS 0.3, Measles CPE 7.3, FLuc inhib CS 65.3*, ABCB1 inh 1.7 and DTT redox prof 1.1.
For Cc1ccc(C)c2c3c([nH]c12)-c1nonc1CC3 the results were ABCG2 block 4.3, FLuc stim CS 1, Measles CPE 74.3*, FLuc inhib CS -4.6, ABCB1 inh 0.4 and DTT redox prof 0.6.
CCOC(=O)c1c(NC(=O)C(C)Sc2cccc[n+]2[O-])sc2c1CCN(Cc1ccccc1)C2 (configuration not stated) was read as ABCG2 block 8.7, FLuc stim CS 1.1, Measles CPE 8.4, FLuc inhib CS -7.4, ABCB1 inh 17.1 and DTT redox prof -0.1.
Screening Cc1ccc(-c2c(C#N)c(N)nc3c2CCCC3)s1 returned ABCG2 block 8.6, FLuc stim CS 1.1, Measles CPE -0.9, FLuc inhib CS -8.7, ABCB1 inh 3.3 and DTT redox prof -2.6.
`C/C(=N\OC(=O)c1c(-c2c(F)cccc2Cl)noc1C)c1nccs1` gave ABCG2 block -3.3, FLuc stim CS 1, FLuc inhib CS -2.7, ABCB1 inh -1.3 and DTT redox prof -0.9.
Screening CCCCCCc1cc2cc(-c3nnc(-c4ccccc4OC)o3)c(=O)oc2cc1O returned ABCG2 block 38.2, FLuc stim CS 1.1, Measles CPE 8.8, FLuc inhib CS -7.2, ABCB1 inh 20.8 and DTT redox prof 4.1.
Screening CC(=O)c1ccc(NC(=S)N2CCCC(CO)C2)cc1 (configuration not stated) returned ABCG2 block -2.0, FLuc stim CS 0.5, Measles CPE 20.0, FLuc inhib CS 52.2*, ABCB1 inh -0.5 and DTT redox prof 0.5.

High-throughput results: PubChem, several laboratories
